# A selection follows.
# Apaf-1 act = activates human Apaf-1 apoptosome | 330,000 tested, 0.31% active | AID 489031 | activity change, negative = activation, % at 20 µM | O14727 | Apaf-1 apoptosome caspase-3 activation, DEVD-Rh110 fluorescence; active compounds read low;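 active means activity change at or below -40% at 20 µM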
#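 system = biochemical Apaf-1 apoptosome reconstitution | buffer or medium = 20 mM HEPES pH 7.5 with CHAPS, BSA | also added = dATP and cytochrome c as apoptosome triggers, (Z-DEVD)2-Rh110 substrate | incubation = 30 min compound preincubation and 50 min reaction, both room temperature | measured by = fluorescence, 540 nm emission, 480 nm excitation | read-out basis = Caspase-3 cleavage activity downstream of Apaf-1 activation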
# Rh110 act interf = counter-screen for Apaf-1 activators: fluorescence interference; shares compounds with Apaf-1 act; Rh110 fluorescence interference, quenched caspase reaction, Ex480/Em540; fluorescence interference (activity change), % at 20 µM, hits read low; 980 tested, under 10 active; AID 504616;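 active means mean activity change at or below -40% when tested at 20 µM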
# Apaf-1 act conf = confirmation of human Apaf-1 activators. reconstituted apoptosome caspase-3 activity, DEVD-Rh110 fluorescence; active compounds read low. activity change, negative = activation, % at 20 µM. 980 tested, 5% active. shares compounds with Apaf-1 act;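 active means mean activity change at or below -40%, meaning activation of 40% or more, at 20 µM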
# Active calls of the source: *; x = not tested or not shown.
SMILES,Apaf-1 act,Rh110 act interf,Apaf-1 act conf
O=S1(=O)N=C(Nc2ccc(S(=O)(=O)N3CCCCC3)cc2)c2ccccc21,-44.4*,-2.9,8.6
CC(=O)Oc1ccc(/C=C2/C(=O)N(c3ccccc3)N=C2C)cc1,91.0,x,x
CC(C)(O)C#Cc1ccc(CN2CCC(n3nccc3NC(=O)C3CC3)CC2)cc1,-78.6*,2.1,8.0
CN(C)CCCNC(=O)C[C@H]1C[C@H](C(=O)N2CCCCC2)[C@@]2(C)c3[nH]c4cc(-c5ccco5)ccc4c3CCN2C1=O,41.9,x,x
CC(=O)N(C)C1=C(O)c2ccccc2C(=O)C1=O,40.4,x,x
NC(=O)[C@H](Cc1cc2ccccc2s1)NC(=O)[C@@H]1CC2(CC(c3cccc(NC(=O)[C@@H]4CCC(=O)N4)c3)=NO2)CN1C(=O)/C=C/c1c(F)cccc1Cl (some centres undefined),46.9,x,x
CCOC(=O)C1CCN(C(=O)c2c(C)oc3c2C(=O)c2ccccc2C3=O)CC1,48.4,x,x
COC(=O)c1nn(-c2ccc(OC)cc2)c(=O)cc1Sc1ccc(C)cc1,-333.1*,-3.6,12.0
CSc1nc(NC(C)(C)C)nc(Oc2ccc(=O)n(C)n2)n1,-55.4*,5.5,1.5
CC[C@H](C)Cc1cn([C@@H](CCCN=C(NC(=O)OC(C)(C)C)NC(=O)OC(C)(C)C)C(=O)NCCCCCCCCCCC(=O)N2CCN(C(=O)OC(C)(C)C)CC2)nn1,57.3,x,x
O=C1c2ccccc2C(O)N1Cc1cccs1 (centres undefined),-41.5*,0.1,4.0
CC(=O)N1CCc2c(sc(NC(=O)C3CC3)c2-c2nc3ccccc3s2)C1,71.5,x,x
CCCn1nc(C(=O)Nc2ccc(-n3cnnn3)cc2)c2ccccc2c1=O,70.6,x,x
COC(=O)CCC(=O)OC1(C)C(=O)C=C2C=C(C3CC3)N(CC(C)C)C=C2C1=O (centres undefined),53.3,x,x
COc1ccc(CC2S/C(=N/N=C/c3ccccc3O)NC2=O)cc1 (centres undefined),-523.6*,14.4,22.6
Cc1ccc(OCCNC(=O)CCNS(=O)(=O)c2ccc(C)cc2)cc1,-605.3*,16.5,13.2
C#CCOCCOCCOCCNc1nc(N2CCN(C(=O)[C@H](CCCCN)n3cc([C@@H](N)[C@H](C)CC)nn3)CC2)nc(N2CCN(C(=O)[C@H](CCC(=O)O)n3cc([C@@H](N)CCCCN)nn3)CC2)n1,47.4,x,x
C=CCNc1oc(-c2ccc(OCC)cc2)nc1C#N,-52.1*,12.3,14.5
CCOc1ccc(NC(=O)CN(C)C(=O)c2ccc(COc3ccccc3)cc2)cc1OCC,47.9,x,x
COc1ccc(C(=O)/C=C/C(=O)N(CC(=O)NC2CCCCC2)CC2CCCO2)c(O)c1 (centres undefined),49.3,x,x
COc1cc(O)c(NC(C)=O)c2nonc12,86.5,x,x
COc1ccc(C(CCN2CCOCC2)c2c(OC)cc(OC)c3c(-c4ccccc4)cc(=O)oc23)cc1 (centres undefined),52.9,x,x
CC12CC3CC(C)(C1)CC(N)(C3)C2,-11.0,x,x
C=C(C)Cc1c(C)c(C#N)c2[nH]c3ccccc3n2c1=O,62.0,x,x
CC(C)c1ccc2[nH]c(O)c(N=NC(=O)c3ccc(CSc4nncn4C)cc3)c2c1,-74.3*,2.3,10.1
SMILES,Apaf-1 act,Rh110 act interf,Apaf-1 act conf
COc1ccc(CC(=O)N(C)CC(=O)Nc2ccccc2Cl)cc1S(=O)(=O)N1CCOCC1,59.5,x,x
N#Cc1ccccc1NC(=O)CN1CCN(Cc2ccccc2)CC1,-41.6*,19.1,10.9
COc1ccc(-c2oc3ncnc(NCCN4CCOCC4)c3c2-c2ccc(OC)cc2)cc1,42.1,x,x
CC(C)N1CCc2c(sc(NC(=O)c3cc(-c4cccs4)nc4ccccc34)c2C(N)=O)C1,61.1,x,x
Cc1nn(Cc2ccc(F)cc2)c(Cl)c1/C=N/NC(=O)c1cccnc1,-49.2*,-1.6,9.7
Cc1coc2c1C(=O)C(=O)c1c-2ccc2c1CCCC2(C)C,76.6,x,x
Cc1ccc(S(=O)(=O)Nc2ccc3c(c2)CC(=O)N([C@H](C)CO)C[C@@H](C)[C@H](CN(C)Cc2ccc(-c4ccccc4)cc2)O3)cc1,41.0,x,x
C#CCOCCOCCOCCNc1nc(N2CCN(C(=O)[C@H]([C@@H](C)CC)n3cc([C@@H](N)Cc4ccc(O)cc4)nn3)CC2)nc(N2CCN(C(=O)[C@H](CCCCN)n3cc([C@@H](N)CO)nn3)CC2)n1,52.3,x,x
CCN1CCc2c(sc(NC(=O)c3cc4ccccc4cc3OC)c2C(N)=O)C1,65.4,x,x
CCCCCc1cc(=O)oc2c(C(CCN(CC)CC)c3ccc(OC)cc3)c(OC)cc(OC)c12 (centres undefined),60.6,x,x
COc1ccc(N)c2c1OCCC2=O,87.4,x,x
COc1cc(NC(=O)c2ccnc(N)c2)cc(C(=O)Nc2cccc(C(F)(F)F)c2)c1,-260.8*,12.8,15.3
c1ccc2c(C[C@@H]3CNCCN3CC3CCCCC3)cccc2c1,43.7,x,x
CCN(CC)CCOC(=O)c1ccc(NC(=O)CCCN2C(=O)/C(=C\c3cccs3)SC2=S)cc1,59.9,x,x
COc1ccc(C(=O)c2c(C(F)(F)F)oc3c2C(=O)c2ccccc2C3=O)cc1,78.6,x,x
CCCC(=O)N1c2ccccc2[C@@H](N(C(C)=O)c2ccccc2)C[C@H]1C,-55.4*,-0.5,12.4
